Measured values taken from ChEMBL document CHEMBL1125736, “N-[(omega-amino-1-hydroxyalkyl)phenyl]methanesulfonamide derivatives with class III antiarrhythmic activity” (1991).

Experiments:
[1] = organism: Oryctolagus cuniculus; experiment: Tested for force of contraction measured in mg at a pacing rate of 2 Hz in vitro with rabbit heart tissue preparations.; assay type: functional
In short: (§1)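 Isolated rabbit heart tissues, all from one heart, each its own baseline; 2 h equilibration, perfusate changed every 15 min, basal stimulation 2 Hz between measurements. Exposed to 10^-7, 10^-6 and 10^-5 M drug, 15 min each; values reported at 10^-5 M as percent change from baseline. Drug solutions prepared daily in glass-distilled water. Force and rate recorded on polygraph.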

[2] = organism: Oryctolagus cuniculus; experiment: Tested for effective refractory period measured at a pacing rate of 3 Hz in vitro with rabbit heart tissue preparations.; assay type: functional; parameters: unit: %; in short: as §1
[3] = organism: Oryctolagus cuniculus; experiment: Tested for conduction time measured at a pacing rate of 3 Hz in vitro with rabbit heart tissue preparations.; assay type: functional; in short: as §1
[4] = organism: Oryctolagus cuniculus; experiment: Tested for rate automaticity measured in beats per minute from unpaced right atria of rabbit heart.; assay type: functional; in short: as §1
[5] = organism: Oryctolagus cuniculus; experiment: Tested for conduction time measured at a pacing rate of 1 Hz in vitro with rabbit heart tissue preparations.; assay type: functional; in short: as §1
[6] = organism: Oryctolagus cuniculus; experiment: Tested for effective refractory period measured at a pacing rate of 1 Hz in vitro with rabbit heart tissue preparations.; assay type: functional; in short: as §1
[7] = system: Canis familiaris; experiment: Compound was tested in vivo in dogs at a dose of 10 mg/kg through intravenous route and time at which ventricular arrhythmias were not indicible was recorded.(Base line value-5); assay type: functional, Canis lupus familiaris, Cardiac ventricle
In short: (§2)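 Dogs with myocardial infarction were studied 3-9 days after infarction. They were reanesthetized with pentobarbital, ventilated, and electrodes were placed via thoracotomy; blood gases were monitored. Control ERPs and reproducible inducibility were set by programmed electrical stimulation, then cumulative iv doses were given. Agents were in glass-distilled water or NaOH-neutralized saline (pH 6.7-7.0). Animals were counted per category: NI, nonsustained, sustained, VF, or AV block preventing atrial pacing.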

[8] = system: Canis familiaris; experiment: Compound was tested in vivo in dogs at a dose of 3.0 mg/kg through intravenous route and time at which nonsustained ventricular arrhythmias were induced was recorded.(Base line value-1); assay type: functional, Canis lupus familiaris, Cardiac ventricle; conditions: in the assay text read “Base line value-0” for “Base line value-1”; in short: as §2
[9] = system: Canis familiaris; experiment: Compound was tested in vivo in dogs at a dose of 3.0 mg/kg through intravenous route and number of animals in which ventricular arrhythmias were not inducible was recorded.(Base line value-5)
[10] = system: Canis familiaris; experiment: Conduction time from Q wave to T wave of lead II electrocardiogram was tested in dogs at a dose of 10 mg/kg through intravenous administration. (baseline value- 352+/-7); assay type: functional, Canis lupus familiaris
[11] = system: Canis familiaris; experiment: Compound was tested in vivo in dogs at a dose of 10.0 mg/kg through intravenous route and time at which ventricular fibrillation was induced was recorded.(Base line value-6); assay type: functional, Canis lupus familiaris, Cardiac ventricle; conditions: in the assay text read “Base line value-3” for “Base line value-6”; in short: as §2
[12] = system: Canis familiaris; experiment: Conduction time from the His bundle to the onset of ventricular depolarizations was tested in dogs at a dose of 3.0 mg/kg through intravenous administration. (baseline value- 17+/-1 ); assay type: functional, Canis lupus familiaris, Cardiac ventricle
[13] = system: Canis familiaris; experiment: Compound was tested in vivo in dogs at a dose of 3.0 mg/kg through intravenous route and time at which conduction block at the atrioventricular node prevented atrial pacing was recorded.(Base line value-0); assay type: functional, Canis lupus familiaris; in short: as §2
[14] = system: Canis familiaris; experiment: Conduction time from Q wave to T wave of lead II electrocardiogram was tested in dogs at a dose of 1.0 mg/kg through intravenous administration. (baseline value- 352+/-7); assay type: functional, Canis lupus familiaris
[15] = system: Canis familiaris; experiment: Conduction time from the atrium to His bundle was tested in dogs at a dose of 3.0 mg/kg through intravenous administration. (baseline value 73+/-3 ); assay type: functional, Canis lupus familiaris
[16] = system: Canis familiaris; experiment: Compound was tested in vivo in dogs at a dose of 3.0 mg/kg through intravenous route and time at which sustained ventricular arrhythmias were induced was recorded.(Base line value-2); assay type: functional, Canis lupus familiaris, Cardiac ventricle; in short: as §2
[17] = system: Canis familiaris; experiment: Conduction time from Q wave to T wave of lead II electrocardiogram was tested in dogs at a dose of 3.0 mg/kg through intravenous administration. (baseline value- 352+/-7); assay type: functional, Canis lupus familiaris
[18] = system: Canis familiaris; experiment: Compound was tested in vivo in dogs at a dose of 1.0 mg/kg through intravenous route and time at which ventricular fibrillation was induced was recorded.(Base line value-3); assay type: functional, Canis lupus familiaris, Cardiac ventricle; in short: as §2
[19] = system: Canis familiaris; experiment: Conduction time for ventricular refractory period of the first premature stimulus was tested in dogs at a dose of 1.0 mg/kg through intravenous administration. (baseline value- 137+/-4); assay type: functional, Canis lupus familiaris, Cardiac ventricle
[20] = system: Canis familiaris; experiment: Compound was tested in vivo in dogs at a dose of 0.3 mg/kg through intravenous route and time at which conduction block at the atrioventricular node prevented atrial pacing was recorded.(Base line value-0); assay type: functional, Canis lupus familiaris; in short: as §2
[21] = system: Canis familiaris; experiment: Conduction time for ventricular refractory period of the second premature stimulus was tested in dogs at a dose of 3.0 mg/kg through intravenous administration. (baseline value- 123+/-4); assay type: functional, Canis lupus familiaris, Cardiac ventricle
[22] = system: Canis familiaris; experiment: Conduction time from the atrium to His bundle was tested in dogs at a dose of 1.0 mg/kg through intravenous administration. (baseline value- 73+/-3 ); assay type: functional, Canis lupus familiaris
[23] = system: Canis familiaris; experiment: Conduction time from the His bundle to the onset of ventricular depolarizations was tested in dogs at a dose of 1.0 mg/kg through intravenous administration. (baseline value- 17+/-1 ); assay type: functional, Canis lupus familiaris, Cardiac ventricle
[24] = system: Canis familiaris; experiment: Conduction time for ventricular refractory period of the first premature stimulus was tested in dogs at a dose of 3.0 mg/kg through intravenous administration. (baseline value- 137+/-4); assay type: functional, Canis lupus familiaris, Cardiac ventricle
[25] = system: Canis familiaris; experiment: Conduction time from the His bundle to the onset of ventricular depolarizations was tested in dogs at a dose of 10.0 mg/kg through intravenous administration. (baseline value- 17+/-1 ); assay type: functional, Canis lupus familiaris, Cardiac ventricle
[26] = system: Canis familiaris; experiment: Compound was tested in vivo in dogs at a dose of 0.1 mg/kg through intravenous route and time at which conduction block at the atrioventricular node prevented atrial pacing was recorded.(Base line value-0); assay type: functional, Canis lupus familiaris; in short: as §2
[27] = system: Canis familiaris; experiment: Compound was tested in vivo in dogs at a dose of 10.0 mg/kg through intravenous route and time at which nonsustained ventricular arrhythmias were induced was recorded.(Base line value-1); assay type: functional, Canis lupus familiaris, Cardiac ventricle; in short: as §2
[28] = system: Canis familiaris; experiment: Conduction time for ventricular refractory period of the first premature stimulus was tested in dogs at a dose of 10.0 mg/kg through intravenous administration. (baseline value- 137+/-4); assay type: functional, Canis lupus familiaris, Cardiac ventricle
[29] = system: Canis familiaris; experiment: Compound was tested in vivo in dogs at a dose of 10.0 mg/kg through intravenous route and time at which sustained ventricular arrhythmias were induced was recorded.(Base line value-2); assay type: functional, Canis lupus familiaris, Cardiac ventricle; in short: as §2
[30] = system: Canis familiaris; experiment: Conduction time for ventricular refractory period of the second premature stimulus was tested in dogs at a dose of 10 mg/kg through intravenous administration. (baseline value- 123+/-4); assay type: functional, Canis lupus familiaris, Cardiac ventricle
[31] = system: Canis familiaris; experiment: Compound was tested in vivo in dogs at a dose of 1.0 mg/kg through intravenous route and time at which conduction block at the atrioventricular node prevented atrial pacing was recorded.(Base line value-0); assay type: functional, Canis lupus familiaris; in short: as §2
[32] = system: Canis familiaris; experiment: Compound was tested in vivo in dogs at a dose of 10.0 mg/kg through intravenous route and time at which conduction block at the atrioventricular node prevented atrial pacing was recorded.(Base line value-0); assay type: functional, Canis lupus familiaris; in short: as §2
[33] = system: Canis familiaris; experiment: Compound was tested in vivo in dogs at a dose of 3.0 mg/kg through intravenous route and time at which ventricular fibrillation was induced was recorded.(Base line value-6); assay type: functional, Canis lupus familiaris, Cardiac ventricle; conditions: in the assay text read “Base line value-3” for “Base line value-6”; in short: as §2
[34] = system: Canis familiaris; experiment: Compound was tested in vivo in dogs at a dose of 1.0 mg/kg through intravenous route and time at which sustained ventricular arrhythmias were induced was recorded.(Base line value-2); assay type: functional, Canis lupus familiaris, Cardiac ventricle; in short: as §2
[35] = system: Canis familiaris; experiment: Conduction time for ventricular refractory period of the second premature stimulus was tested in dogs at a dose of 1.0 mg/kg through intravenous administration. (baseline value- 123+/-4); assay type: functional, Canis lupus familiaris, Cardiac ventricle
[36] = system: Canis familiaris; experiment: Compound was tested in vivo in dogs at a dose of 1.0 mg/kg through intravenous route and time at which nonsustained ventricular arrhythmias were induced was recorded.(Base line value-0); assay type: functional, Canis lupus familiaris, Cardiac ventricle; in short: as §2
[37] = system: Canis familiaris; experiment: Conduction time from the atrium to His bundle was tested in dogs at a dose of 10.0 mg/kg through intravenous administration. (baseline value- 73+/-3 ); assay type: functional, Canis lupus familiaris
[38] = system: Canis familiaris; experiment: Compound was tested in vivo in dogs at a dose of 1.0 mg/kg through intravenous route and time at which ventricular arrhythmias were not indicible was recorded.(Base line value-5); assay type: functional, Canis lupus familiaris, Cardiac ventricle; in short: as §2

CS(=O)(=O)Nc1ccc(C(O)CCCN2CCCCCC2)cc1 (stereo not drawn)
FOC [1]: 3.4 | ERP3 [2]: 18.3 | CT3 [3]: 0.2 | Rate [4]: -11 | CT1 [5]: 1 | ERP1 [6]: 17.1

CCCCCCCN(CC)CCCCc1ccc(NS(C)(=O)=O)cc1
FOC [1]: -24.2 | ERP3 [2]: 19.2 | CT3 [3]: 140 | Rate [4]: -27 | CT1 [5]: 67.2 | ERP1 [6]: 28.3

CCCCCCCNCCCC(O)c1ccc(NS(C)(=O)=O)cc1 (stereo not drawn)
FOC [1]: -12.1 | ERP3 [2]: 6.8 | CT3 [3]: 8.3 | Rate [4]: -25 | CT1 [5]: -7.4 | ERP1 [6]: 0.4

CCCCCCCN(CC)CCC(O)c1ccc(NS(C)(=O)=O)cc1 (stereo not drawn)
FOC [1]: -23 | ERP3 [2]: 39.3 | CT3 [3]: 40.3 | Rate [4]: -35 | CT1 [5]: 15.7 | ERP1 [6]: 37.5

CCCCCN(CC)CCCC(O)c1ccc(NS(C)(=O)=O)cc1 (stereo not drawn)
FOC [1]: 17.1 | ERP3 [2]: 11.6 | CT3 [3]: 11.9 | Rate [4]: -20 | CT1 [5]: 8.6 | ERP1 [6]: 20.8

CC1CCN(CCCC(O)c2ccc(NS(C)(=O)=O)cc2)CC1 (stereo not drawn)
FOC [1]: -1 | ERP3 [2]: 10.5 | CT3 [3]: -6.5 | CT1 [5]: -2 | ERP1 [6]: 4.5

CCCCCCCN(CC)CCCC(O)c1ccc(Cl)cc1.Cl (stereo not drawn)
FOC [1]: -21 | ERP3 [2]: 14 | Rate [4]: -12 | CT1 [5]: 4 | ERP1 [6]: 10.5

CCCCCCC[N+](CC)(CC)CCCCc1ccc(Cl)cc1.O=P([O-])(O)O [CLOFILIUM PHOSPHATE]
FOC [1]: -10 | ERP3 [2]: 3.4 | CT3 [3]: -1.4 | Rate [4]: -22 | CT1 [5]: 0 | ERP1 [6]: 3

CC(C)NCC(O)c1ccc(NS(C)(=O)=O)cc1.Cl (stereo not drawn) [SOTALOL HYDROCHLORIDE]
Time [7]: 5 animals | Time [8]: 2 animals | FOC [1]: 6 | Number of animals not inducible [9]: 7 animals | ERP3 [2]: 4.9 | Time [10]: 181 ms | Time [11]: 0 animals | Time [12]: 39 ms | Time [13]: 0 animals | Time [14]: 197 ms | Time [15]: 90 ms | Time [16]: 1 animals | Time [17]: 197 ms | Time [18]: 0 animals | Time [19]: 145 ms | Rate [4]: -10 | Time [20]: 0 animals | Time [21]: 138 ms | CT1 [5]: -11.7 | Time [22]: 77 ms | Time [23]: 40 ms | Time [24]: 152 ms | Time [25]: 42 ms | Time [26]: 0 animals | Time [27]: 1 animals | Time [28]: 157 ms | Time [29]: 0 animals | Time [30]: 141 ms | ERP1 [6]: 7.3 | Time [31]: 0 animals | Time [32]: 4 animals | Time [33]: 0 animals | Time [34]: 2 animals | Time [35]: 126 ms | Time [36]: 0 animals | Time [37]: 107 ms | Time [38]: 8 animals
